In brackets after ≈: the same amount, converted by molar mass.
Tests used:
[1] = test system: Mycobacterium tuberculosis; assay: Antimycobacterial activity against Mycobacterium tuberculosis H37Rv ATCC 27294 assessed as reduction in bacterial cell growth incubated for 7 days by microplate alamar blue assay; format: functional; details: H37Rv ATCC 27294, 168 h
Summary of the method: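 MABA: H37Rv or clinical MDR isolates (resistant to INH and RFP, Beijing Chest Hospital patients) grown to late log phase in 7H9 with glycerol, Tween 80 and ADC, washed, filtered and frozen. Two-fold compound dilutions with 2 × 10⁵ CFU per well, 37 °C; Alamar blue plus Tween 80 added on day 7, fluorescence (ex 530/em 590) read after 16–24 h. MIC = lowest concentration giving ≥90% fluorescence reduction versus mean of bacterium-only controls; RIF and INH as positive controls.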

[2] = Cytotoxicity against African green monkey Vero cells assessed as reduction in cell viability; format: cell-based; details: chlorocebus sabaeus
[3] = test system: Mycobacterium tuberculosis; assay: Antituberculosis activity against Mycobacterium tuberculosis H37Rv infected in BALB/C mouse assessed as colony forming unit in lungs at 25 mg/kg, po administered once daily via gavage for 5 days per week for 3 weeks starting from 10 days post-infection (reference value: 6.44 +/- 0.34); format: functional

SMILES	MIC90 [1]	CC50 [2]	Activity [3]
CCO/N=C(\C)CN1CCN(c2nc(=O)c3cc(C(F)(F)F)cc([N+](=O)[O-])c3s2)CC1	< 0.016 µg/mL	> 64 µg/mL	–
C/C(CN1CCN(c2nc(=O)c3cc(C(F)(F)F)cc([N+](=O)[O-])c3s2)CC1)=N\OCc1ccccc1	< 0.016 µg/mL	> 64 µg/mL	–
CCON=C1CCC(CN2CCN(c3nc(=O)c4cc(C(F)(F)F)cc([N+](=O)[O-])c4s3)[C@@H](C)C2)CC1 (stereo not given in full)	< 0.016 µg/mL	> 64 µg/mL	–
CON=C1CCC(CN2CCN(c3nc(=O)c4cc(C(F)(F)F)cc([N+](=O)[O-])c4s3)C[C@@H]2C)CC1 (stereo not given in full)	< 0.016 µg/mL	> 64 µg/mL	–
CO/N=C(\C)CCN1CCN(c2nc(=O)c3cc(C(F)(F)F)cc([N+](=O)[O-])c3s2)CC1	< 0.016 µg/mL	> 64 µg/mL	–
CON=C1CCC(CN2CCN(c3nc(=O)c4cc(C(F)(F)F)cc([N+](=O)[O-])c4s3)C[C@H]2C)CC1 (stereo not given in full)	< 0.016 µg/mL	> 64 µg/mL	–
CON=C1CCC(CN2CCN(c3nc(=O)c4cc(C(F)(F)F)cc([N+](=O)[O-])c4s3)[C@@H](C)C2)CC1 (stereo not given in full)	< 0.016 µg/mL	> 64 µg/mL	–
CCO/N=C(\C)CN1CCC2(CCN(c3nc(=O)c4cc(C(F)(F)F)cc([N+](=O)[O-])c4s3)CC2)C1	0.029 µg/mL (≈ 0.0565 µM)	–	–
CCON=C1CCC(CN2CCN(c3nc(=O)c4cc(C(F)(F)F)cc([N+](=O)[O-])c4s3)C[C@H]2C)CC1 (stereo not given in full)	< 0.016 µg/mL	> 64 µg/mL	–
CON=C1CC(CN2CCN(c3nc(=O)c4cc(C(F)(F)F)cc([N+](=O)[O-])c4s3)CC2C)C1 (stereo not given)	0.056 µg/mL (≈ 0.115 µM)	–	–
C/C(CCN1CCC2(CCN(c3nc(=O)c4cc(C(F)(F)F)cc([N+](=O)[O-])c4s3)CC2)C1)=N/OCc1ccccc1	0.119 µg/mL (≈ 0.202 µM)	–	–
CO/N=C(\C)CN1CCC2(CCN(c3nc(=O)c4cc(C(F)(F)F)cc([N+](=O)[O-])c4s3)CC2)C1	0.085 µg/mL (≈ 0.17 µM)	–	–
CO/N=C(\C)CN1CCN(c2nc(=O)c3cc(C(F)(F)F)cc([N+](=O)[O-])c3s2)CC1	0.037 µg/mL (≈ 0.0831 µM)	–	–
CON=C1CCC(CN2CCN(c3nc(=O)c4cc(C(F)(F)F)cc([N+](=O)[O-])c4s3)[C@H](C)C2)CC1 (stereo not given in full)	0.023 µg/mL (≈ 0.0448 µM)	–	–
CCON=C1CC(CN2C(C)CN(c3nc(=O)c4cc(C(F)(F)F)cc([N+](=O)[O-])c4s3)CC2C)C1 (stereo not given)	0.056 µg/mL (≈ 0.109 µM)	–	–
CCON=C1CCC(CN2CCN(c3nc(=O)c4cc(C(F)(F)F)cc([N+](=O)[O-])c4s3)C[C@@H]2C)CC1 (stereo not given in full)	< 0.016 µg/mL	> 64 µg/mL	–

SMILES	MIC90 [1]	CC50 [2]	Activity [3]
CON=C1CC(CN2CCN(c3nc(=O)c4cc(C(F)(F)F)cc([N+](=O)[O-])c4s3)CC2)C1 (stereo not given)	0.023 µg/mL (≈ 0.0488 µM)	–	–
CON=C1CCC(CN2CC(C)N(c3nc(=O)c4cc(C(F)(F)F)cc([N+](=O)[O-])c4s3)CC2C)CC1 (stereo not given)	0.031 µg/mL (≈ 0.0588 µM)	–	–
CCON=C1CCC(CN2C(C)CN(c3nc(=O)c4cc(C(F)(F)F)cc([N+](=O)[O-])c4s3)CC2C)CC1 (stereo not given)	< 0.016 µg/mL	60.5 µg/mL (≈ 112 µM)	–
CCO/N=C(\C)CCN1CCN(c2nc(=O)c3cc(C(F)(F)F)cc([N+](=O)[O-])c3s2)CC1	< 0.016 µg/mL	> 64 µg/mL	–
CCON=C1CCC(CN2CCN(c3nc(=O)c4cc(C(F)(F)F)cc([N+](=O)[O-])c4s3)[C@H](C)C2)CC1 (stereo not given in full)	< 0.016 µg/mL	> 64 µg/mL	–
CCON=C1CC(CN2CCN(c3nc(=O)c4cc(C(F)(F)F)cc([N+](=O)[O-])c4s3)CC2C)C1 (stereo not given)	0.052 µg/mL (≈ 0.104 µM)	–	–
CCON=C1CC(CN2CCN(c3nc(=O)c4cc(C(F)(F)F)cc([N+](=O)[O-])c4s3)CC2)C1 (stereo not given)	< 0.016 µg/mL	> 64 µg/mL	–
CON=C1CC(CN2C(C)CN(c3nc(=O)c4cc(C(F)(F)F)cc([N+](=O)[O-])c4s3)CC2C)C1 (stereo not given)	0.066 µg/mL (≈ 0.132 µM)	–	–
CCON=C1CCC(CN2CCN(c3nc(=O)c4cc(C(F)(F)F)cc([N+](=O)[O-])c4s3)CC2C)CC1 (stereo not given)	< 0.016 µg/mL	> 64 µg/mL	–
CON=C1CCC(CN2CCN(c3nc(=O)c4cc(C(F)(F)F)cc([N+](=O)[O-])c4s3)CC2C)CC1 (stereo not given)	< 0.016 µg/mL	> 64 µg/mL	–
CCO/N=C(/C)CCN1CCC2(CCN(c3nc(=O)c4cc(C(F)(F)F)cc([N+](=O)[O-])c4s3)CC2)C1	0.241 µg/mL (≈ 0.457 µM)	–	–
C/C(CCN1CCN(c2nc(=O)c3cc(C(F)(F)F)cc([N+](=O)[O-])c3s2)CC1)=N\OCc1ccccc1	< 0.016 µg/mL	> 64 µg/mL	–
CO/N=C(/C)CCN1CCC2(CCN(c3nc(=O)c4cc(C(F)(F)F)cc([N+](=O)[O-])c4s3)CC2)C1	0.469 µg/mL (≈ 0.913 µM)	–	–
CON=C1CCC(CN2C(C)CN(c3nc(=O)c4cc(C(F)(F)F)cc([N+](=O)[O-])c4s3)CC2C)CC1 (stereo not given)	< 0.016 µg/mL	> 64 µg/mL	–
NNC(=O)c1ccncc1 [ISONIAZID]	0.031 µg/mL (≈ 0.226 µM)	–	1.76 log10CFU
CO[C@H]1/C=C/O[C@@]2(C)Oc3c(C)c(O)c4c(O)c(c(/C=N/N5CCN(C)CC5)c(O)c4c3C2=O)NC(=O)/C(C)=C\C=C\[C@H](C)[C@H](O)[C@@H](C)[C@@H](O)[C@@H](C)[C@H](OC(C)=O)[C@@H]1C [RIFAMPIN]	0.078 µg/mL (≈ 0.0948 µM)	–	–
